In ChEMBL document CHEMBL4689842, “EUbOPEN Chemogenomics Library wave 1” (2021):
Values joined by “and” are separate entries in the source; they are usually repeats but may differ in a detail not shown here. Equal values may be shown once.

Columns and labels:
Format in all cases: toxicity, cell-based
[1] = tested on: Fibroblast; experiment: Multiplex assay against human fibroblast; conditions: 10 µM, compound concentration 10 uM
Method in brief: (§1)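 With compound added, live cells were imaged on a CQ1 microscope at 37°C and 5% CO2; staining with Hoechst33342, BioTracker Green Microtubule Cytoskeleton Dye, MitoTracker Red and Annexin V Alexa Fluor 680 had been done at seeding. The CellPathfinder machine-learning gating scheme split cells into Hoechst high-intensity objects or normal cells, normal cells into healthy, pyknosed or fragmented nuclei, and pyknosed cells into mitotic or apoptotic. The tubulin, mitochondrial-mass and membrane-permeability phenotypes are per cents of healthy-nucleus cells.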

[2] = tested on: HEK-293T; experiment: Incucyte cell viability with HEK293T; conditions: human, 10 µM, compound concentration 10 uM; further: filed as whole numbers so only -1 and 0 and 1 occur
[3] = tested on: U2OS; experiment: Incucyte cell viability with U2OS; conditions: human, 10 µM, compound concentration 10 uM; further: filed as whole numbers so only -1 and 0 and 1 occur
[4] = tested on: Fibroblast; experiment: Incucyte cell viability with human fibroblast; conditions: 10 µM, compound concentration 10 uM; further: filed as whole numbers so only -1 and 0 and 1 occur
[5] = tested on: HEK-293T; experiment: Multiplex assay against HEK293T; conditions: human, 10 µM, compound concentration 10 uM; method in brief: as §1;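 on Population Tubulin-Different-Phenotype (%): share of the cells with healthy nuclei that show this phenotype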
[6] = 0 h, replicate number 1, timepoint 0 hours
[7] = 6 h, replicate number 1, timepoint 6 hours
[8] = 12 h, replicate number 1, timepoint 12 hours
[9] = 18 h, replicate number 1, timepoint 18 hours
[10] = 24 h, replicate number 1, timepoint 24 hours
[11] = 12 h, replicate number 2, timepoint 12 hours

## C#Cc1cccc(Nc2ncnc3cc(OCCOC)c(OCCOC)cc23)c1 [ERLOTINIB]
[1]; 12 h, replicate 1
  Population Apoptotic (%): 59% and 66%
  Population Fragmented Nuclei (%): 22% and 24% and 20%
  Population Healthy Nuclei (%): 35% and 58% and 62%
  Population Hoechst High Intensity Objects (%): 10% and 11% and 15%
  Population Mitotic Cells (%): 40% and 33% and 29%
  Population Normal (%): 89% and 88% and 84%
  Population Pyknosed Nuclei (%): 41% and 16%
  Total Cell Count: 125 and 263 and 267
[1]; 12 h, replicate 2
  Population Membrane Permeable-Phenotype (%): 10% and 9% and 13%
  Population Normal (%): 57% and 66% and 91%
[1]; 24 h, replicate 1
  Population Apoptotic (%): 60% and 66%
  Population Fragmented Nuclei (%): 23% and 27% and 21%
  Population Healthy Nuclei (%): 46% and 52% and 60%
  Population Hoechst High Intensity Objects (%): 22% and 12% and 19%
  Population Mitotic Cells (%): 40% and 39% and 33%
  Population Normal (%): 77% and 87% and 80%
  Population Pyknosed Nuclei (%): 30% and 19% and 18%
  Total Cell Count: 127 and 268 and 287
[1]; 24 h, replicate 2
  Population Apoptotic (%): 100% and 57% and 75%
  Population Hoechst High Intensity Objects (%): 28% and 38%
  Population Normal (%): 71% and 61%
  Population Pyknosed Nuclei (%): 10% and 16%
[1]; 48 h, replicate 1
  Population Apoptotic (%): 87%
  Population Fragmented Nuclei (%): 41%
  Population Healthy Nuclei (%): 41%
  Population Hoechst High Intensity Objects (%): 16%
  Population Membrane Permeable-Phenotype (%): 23%
  Population Mitochondria Different-Phenotype (%): 33%
  Population Mitotic Cells (%): 12%
  Population Normal (%): 83%
  Population Pyknosed Nuclei (%): 17%
  Population Tubulin-Different-Phenotype (%): 89%
  Total Cell Count: 113
[1]; 48 h, replicate 2
  Population Apoptotic (%): 50%
  Population Fragmented Nuclei (%): 28%
  Population Healthy Nuclei (%): 62%
  Population Hoechst High Intensity Objects (%): 23%
  Population Membrane Permeable-Phenotype (%): 19%
  Population Mitochondria Different-Phenotype (%): 19%
  Population Mitotic Cells (%): 50%
  Population Normal (%): 76%
  Population Pyknosed Nuclei (%): 9%
  Population Tubulin-Different-Phenotype (%): 95%
  Total Cell Count: 86
[2]; [6]
  Growth Rate: 0
[2]; [7]
  Growth Rate: 0
[2]; [8]
  Growth Rate: 0
[2]; [9]
  Growth Rate: 0
[2]; [10]
  Growth Rate: 0
[3]; 0 h, replicate number 2, timepoint 0 hours
  Growth Rate: 1
[3]; 6 h, replicate number 2, timepoint 6 hours
  Growth Rate: 0
[3]; [8]
  Growth Rate: 1
[3]; [11]
  Growth Rate: 0
[3]; [9]
  Growth Rate: 0
[3]; [10]
  Growth Rate: 1
[3]; 24 h, replicate number 2, timepoint 24 hours
  Growth Rate: 0
[4]; [6]
  Growth Rate: 0
[4]; [7]
  Growth Rate: 0
[4]; [8]
  Growth Rate: 0
[4]; [11]
  Growth Rate: 1
[4]; [9]
  Growth Rate: 0
[4]; [10]
  Growth Rate: 0
[5]; 12 h, replicate 1
  Population Apoptotic (%): 61% and 22% and 23%
  Population Fragmented Nuclei (%): 11% and 22% and 20%
  Population Healthy Nuclei (%): 23% and 55% and 63%
  Population Hoechst High Intensity Objects (%): 14% and 12%
  Population Membrane Permeable-Phenotype (%): 8% and 18% and 7%
  Population Mitotic Cells (%): 38% and 77% and 76%
  Population Normal (%): 85% and 87%
  Total Cell Count: 229 and 602 and 657
[5]; 12 h, replicate 2
  Population Fragmented Nuclei (%): 12% and 6% and 7%
  Population Hoechst High Intensity Objects (%): 5% and 2%
  Population Mitotic Cells (%): 49% and 88% and 94%
  Population Normal (%): 94% and 97%
[5]; 24 h, replicate 1
  Population Fragmented Nuclei (%): 10% and 13% and 15%
  Population Healthy Nuclei (%): 31% and 68% and 74%
  Population Hoechst High Intensity Objects (%): 16% and 12% and 8%
  Population Mitotic Cells (%): 29% and 68% and 78%
  Population Normal (%): 83% and 87% and 91%
  Total Cell Count: 250 and 573 and 727
[5]; 24 h, replicate 2
  Population Healthy Nuclei (%): 38% and 82% and 70%
  Population Hoechst High Intensity Objects (%): 2% and 3%
  Population Normal (%): 97% and 96%
[5]; 48 h, replicate 1
  Population Apoptotic (%): 64%
  Population Fragmented Nuclei (%): 20%
  Population Healthy Nuclei (%): 22%
  Population Hoechst High Intensity Objects (%): 20%
  Population Membrane Permeable-Phenotype (%): 2%
  Population Mitochondria Different-Phenotype (%): 88%
  Population Mitotic Cells (%): 35%
  Population Normal (%): 79%
  Population Pyknosed Nuclei (%): 57%
  Population Tubulin-Different-Phenotype (%): 91%
  Total Cell Count: 254
[5]; 48 h, replicate 2
  Population Apoptotic (%): 45%
  Population Fragmented Nuclei (%): 4%
  Population Healthy Nuclei (%): 56%
  Population Hoechst High Intensity Objects (%): 5%
  Population Membrane Permeable-Phenotype (%): 5%
  Population Mitochondria Different-Phenotype (%): 81%
  Population Mitotic Cells (%): 54%
  Population Normal (%): 94%
  Population Pyknosed Nuclei (%): 38%
  Population Tubulin-Different-Phenotype (%): 97%
  Total Cell Count: 197
